This is a sample that favours compounds with a hit; in the whole collection about 2.4% have one here.
NPY-Y2 PAM-ag: potentiators or agonists of human neuropeptide Y receptor Y2. cells expressing NPY-Y2, potentiator/agonist read-out. 0.45% of 220,000 active. P49146. activation, % at 3.6 µM; in the data active = activation above about 27%;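 also: cells stimulated with NPY near EC25 plus isoproterenol at EC100; 0% = vehicle plus submaximal agonist and 100% = vehicle plus saturating agonist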
NPY Y2 blocker: antagonists of human neuropeptide Y receptor Y2. NPY-Y2 expressing cells, antagonist mode. inhibition, % at 2.7 µM. 0.99% of 140,000 active. AID 793; in the data active = inhibition above about 17%;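 also: 0% = vehicle with agonist challenge and 100% = reference antagonist with challenge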
S1P4 agonist: human S1P4 receptor agonism | S1P4-expressing cell line, agonist reporter assay | activation, % at 4.98 µM | O95977 | 0.35% of 220,000 active; in the data active = activation above about 11%;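 also: 0% = DMSO vehicle and 100% = reference agonist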
S1P4 antagonist: human S1P4 receptor antagonism. O95977. S1P4-expressing cells, antagonist mode, reporter read-out. inhibition, % at 4.98 µM. 0.26% of 220,000 active. AID 1510; in the data active = inhibition above about 29%;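 also: 0% = wells stimulated with agonist and 100% = vehicle wells without agonist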
NPY1 pot ag: human NPY-Y1 potentiation or agonism, primary screen | P25929 | NPY-Y1 expressing cells, potentiator/agonist activation | activation, % at 3.6 µM | 0.37% of 220,000 active; in the data active = activation above about 33%, passing the limit was not always enough;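 also: cells stimulated with NPY at EC10 then isoproterenol at EC100; 0% = low agonist plus stimulus and 100% = saturating agonist plus stimulus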
Target sequence (P25929 whole entry, looked up): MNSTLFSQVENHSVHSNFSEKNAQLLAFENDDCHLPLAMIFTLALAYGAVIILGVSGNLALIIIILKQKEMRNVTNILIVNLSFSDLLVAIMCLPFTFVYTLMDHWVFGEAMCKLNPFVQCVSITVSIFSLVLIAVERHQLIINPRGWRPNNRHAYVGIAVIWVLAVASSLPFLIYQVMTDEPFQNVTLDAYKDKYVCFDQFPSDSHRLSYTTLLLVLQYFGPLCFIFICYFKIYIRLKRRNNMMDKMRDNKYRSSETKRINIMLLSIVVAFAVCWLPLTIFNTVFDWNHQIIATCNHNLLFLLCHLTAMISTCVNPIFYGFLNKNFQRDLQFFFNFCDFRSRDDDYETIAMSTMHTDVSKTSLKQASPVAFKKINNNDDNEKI
NPY Y1 blocker: antagonists of human neuropeptide Y receptor Y1; P25929; HEK293-CNG Y1 cells, membrane potential fluorescence; NPY at EC95, then isoproterenol; inhibition, % at 3.6 µM; 1% of 200,000 active; AID 1040;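 active = inhibition above the campaign mean inhibition of all tested compounds plus 3 SD, cut at about 20% in these data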;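 also: 0% = DMSO wells given NPY plus isoproterenol and 100% = isoproterenol alone without NPY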
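Material: HEK293 Y1/CNG channel cell line; also added: NPY (25 nM), isoproterenol (1 µM), Ro 20-1724 (25 µM); doses: one concentration, 3.6 µM, in 0.4% DMSO; schedule: compound incubation 1 h at room temperature, readout 45 min post-stimulation; technique: membrane potential fluorescence; measure: fluorescence ratio normalized to % inhibition between controls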
Starred values were filed as active, the others as inactive; . = not tested or not shown.

SMILES	NPY-Y2 PAM-ag	NPY Y2 blocker	S1P4 agonist	S1P4 antagonist	NPY1 pot ag	NPY Y1 blocker
COc1ccc(NC(=O)COC(=O)c2c3c(nc4ccccc24)CCCC3)cc1Cl	-11	19*	2	-8	-55	24*
CCCCCCC(=O)Nc1ccc(Br)cn1	1	.	-1	1	-25	.
CCOC(=O)N1CCN(CC(O)COc2ccccc2C(C)CC)CC1 (configuration not stated)	3	2	2	-11	-9	0
CC(C)COP(=O)(OCC(C)C)C(Nc1ccccc1)c1ccc(F)cc1 (configuration not stated)	1	23*	-1	-4	-12	31*
COC(=O)c1cc2c(ccn2-c2ccc(F)cc2)n1C(C)C	-2	21*	0	-14	-9	35*
CCCCNC(=O)c1onc(CSc2cc(C)cc(C)c2)c1C(=O)O	-39	14	-2	6	-29	13
COc1ccc(Nc2nc(Cl)nc(NCCO)n2)cc1	5	4	0	-17	-28	7
O=c1c2cnn(-c3ccccc3)c2ncn1Cc1ccco1	5	4	0	-11	15	-2
O=C(COc1ccc([N+](=O)[O-])cc1)N(Cc1ccccc1)Cc1ccccc1	-8	23*	-1	-3	-16	21*
O=C(NCc1ccncc1)C1CCN(S(=O)(=O)Cc2ccccc2)CC1	-1	3	1	4	5	3
CC1CCN(C(=O)C2c3ccccc3C(=O)N3CCc4ccccc4C23)CC1 (configuration not stated)	-3	17	-2	-18	-17	14
COc1ccc(/C=N/NC(=O)c2ccncc2)cc1Cn1nc([N+](=O)[O-])c(Br)c1C	14	.	0	-7	7	-3
CC(=O)Nc1ccc2c(c1)nc(CCN1CCC(C)CC1)n2C	8	-1	0	0	-6	-2
CC(C)CCNC(=O)Cn1c(NCCC(C)C)nc2c1c(=O)n(C)c(=O)n2C	4	1	0	-17	-12	60*
Cc1ccc(/C=C/C(=O)NCCCc2ccccc2)cc1	-34	34*	-2	2	-51	37*
COc1ccc2c(c1OC)C(=O)N1N=C(c3ccc(Cl)cc3)CC21 (configuration not stated)	17	6	3	-3	5	2
Cc1cc(C)n(-c2ccc(F)cc2CN2CCN(C3CCCC3)C(CCO)C2)n1 (configuration not stated)	-10	.	1	10	17	20*
CCCCOC(=O)Cn1c(-c2ccccc2)nc2ccccc2c1=O	1	2	0	-14	-4	5
CCOc1ccc(NCc2cc3c(C(C)(C)C)nn(-c4ccccc4)c3[nH]c2=O)cc1	35*	-2	1	-4	56*	-11
CC1=NN(c2ccc(Cl)cc2)C(=O)/C1=C\c1cccn1-c1ccc(S(N)(=O)=O)cc1	49*	-6	0	8	60*	-17
O=C(O)COc1ccc(/C=N/NC(=O)Cc2ccc(Cl)cc2)cc1	17	.	2	-14	3	.
O=C(Nc1ccc2ccccc2c1)c1cnccn1	-1	1	2	-3	19	-12
O=C(NC(Cc1ccccc1)c1nc2ccccc2[nH]1)c1ccc(Cl)c([N+](=O)[O-])c1 (configuration not stated)	40*	0	1	-14	47*	-4
C#CC(=O)N(c1cccc(OC)c1)C(C(=O)NC1CCCC1)c1cccs1 (configuration not stated)	47*	0	1	30*	55*	-4
CCc1nc2sc(C#N)c(N)c2c2c1CCCC2	-20	57*	2	0	-76	49*
O=S(=O)(CCSc1ccc(C(F)(F)F)cn1)c1ccc(Cl)cc1	-32	.	0	3	-7	.
Cc1cccc(-c2nc3ccccc3c(=O)n2NC(=O)/C=C/c2ccc([N+](=O)[O-])cc2)c1	-20	105*	1	14	-90	80*
COc1cc2c(cc1OC)-c1cc(NC3CCCCCC3)nc(=O)n1CC2	-3	43*	-2	-15	-20	49*

Assay outcomes as filed in PubChem.
